Here are results for 14 molecules from ChEMBL document CHEMBL1123069, “[[(4,5-Dihydro-2-oxazolyl)phenoxy]alkyl]isoxazoles. Inhibitors of picornavirus uncoating” (1985).

Values after ≈ are worked out from the molar mass of the structure shown. Active and inactive are the calls of the source. No cut-off for these calls is given here.

One test concerns Enterovirus. The test is described as follows: In vitro antiviral activity against Rhinovirus type-2. In kind it is functional.
The nature of test [1]: In vitro antiviral activity against mice infected intracerebrally with Poliovirus type-2. Type of test: functional.
For test [2], the species on record is Mus musculus. Briefly: MIC at the Maximal testable level in mice was evaluated. Type of test: functional. Conditions: read-out: MIC.
Test [3] has as its system Mus musculus. Briefly: In vivo antiviral activity at 16 mg/kg oral dose in mice infected with Poliovirus;13/20. Type of test: functional. The method, boiled down: (§1)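 Mice given oral drug or placebo starting 1 h before intracerebral infection with poliovirus type 2. Doses were 4, 8, 16 or 32 mg/kg, with 20 mice per group. Survival was scored as % survivors and number surviving out of total, with the test ending 20 days post-infection.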

In test [4] the test system is Mus musculus. Briefly: In vivo antiviral activity at 32 mg/kg oral dose in mice infected with Poliovirus. In kind it is functional. The method, boiled down:
as §1

The species entered for test [5] is Mus musculus. The test is described as follows: Prevention of Echo-9-Induced Paralysis in Suckling mice with Placebo; expressed as no. nonparalyzed/total 0/30. Type of test: functional. The method, boiled down: (§2)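 Suckling mice infected subcutaneously with a lethal dose of ECHO-9 virus. Intraperitoneal dosing at 1.0, 3.3, 10 or 33 mg/kg, or placebo, began 1 h before infection and continued once daily for 8 days. Groups of 30 animals were scored for paralysis, and the test ended 14 days post-infection. Results are given as % nonparalyzed (± spread) and as the nonparalyzed/total count.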

The subject of test [6] is Mus musculus. The test is described as follows: Prevention of Echo-9-Induced Paralysis in Suckling mice by intraperitoneal administration at dose 33 mg/kg; Expressed as % nonparalyzed. In kind it is functional. The method, boiled down:
as §2

Test [7] has as its system Mus musculus. Briefly: In vivo antiviral activity at 4 mg/kg oral dose in mice infected with Poliovirus; 8/20. Type of test: functional. The method, boiled down:
as §1

Test [8] deals with Mus musculus. Briefly: Prevention of Echo-9-Induced Paralysis in Suckling mice by intraperitoneal administration at dose 1 mg/kg; Expressed as % nonparalyzed. Type of test: functional. The method, boiled down: as §2
Test [9] deals with Mus musculus. The test is described as follows: Prevention of Echo-9-Induced Paralysis in Suckling mice by intraperitoneal administration at dose 10 mg/kg; expressed as no. nonparalyzed/total 19/30. Type of test: functional. The method, boiled down:
as §2

Test [10] has as its system Mus musculus. The test is described as follows: Prevention of Echo-9-Induced Paralysis in Suckling mice by intraperitoneal administration at dose 33 mg/kg; expressed as no. nonparalyzed/total 29/30. In kind it is functional. The method, boiled down:
as §2

Test [11] relates to Mus musculus. The test is described as follows: Prevention of Echo-9-Induced Paralysis in Suckling mice by intraperitoneal administration at dose 1 mg/kg; expressed as no. nonparalyzed/total 2/30. In kind it is functional. The method, boiled down:
as §2

Test [12] deals with Mus musculus. The test is described as follows: In vivo antiviral activity at 32 mg/kg oral dose in mice infected with Poliovirus; 15/20. Type of test: functional. The method, boiled down: as §1
For test [13], the system named is Mus musculus. Briefly: Prevention of Echo-9-Induced Paralysis in Suckling mice by intraperitoneal administration at dose 3.3 mg/kg; Expressed as % nonparalyzed. In kind it is functional. The method, boiled down: as §2
The subject of test [14] is Mus musculus. Briefly: In vivo antiviral activity at 8 mg/kg oral dose in mice infected with Poliovirus; 9/20. In kind it is functional. The method, boiled down: as §1
Test [15] relates to Mus musculus. Briefly: In vivo antiviral activity at 4 mg/kg oral dose in mice infected with Poliovirus. Type of test: functional. The method, boiled down:
as §1

The species entered for test [16] is Mus musculus. Briefly: Prevention of Echo-9-Induced Paralysis in Suckling mice with Placebo; Expressed as % nonparalyzed. In kind it is functional. The method, boiled down:
as §2

Test [17] relates to Mus musculus. The test is described as follows: In vivo antiviral activity of the compound in Placebo treated mice infected with Poliovirus; 4/20. Type of test: functional. The method, boiled down: as §1
The subject of test [18] is Mus musculus. Briefly: In vivo antiviral activity at 16 mg/kg oral dose in mice infected with Poliovirus. Type of test: functional. The method, boiled down:
as §1

Test [19] has as its system Mus musculus. The test is described as follows: In vivo antiviral activity of the compound in Placebo treated mice infected with Poliovirus. Type of test: functional. The method, boiled down:
as §1

Test [20] relates to Mus musculus. The test is described as follows: In vivo antiviral activity at 8 mg/kg oral dose in mice infected with Poliovirus. In kind it is functional. The method, boiled down: as §1
The test system of test [21] is Mus musculus. Briefly: Prevention of Echo-9-Induced Paralysis in Suckling mice by intraperitoneal administration at dose 3.3 mg/kg; expressed as no. nonparalyzed/total 6/30. Type of test: functional. The method, boiled down: as §2
The subject of test [22] is Mus musculus. Briefly: Prevention of Echo-9-Induced Paralysis in Suckling mice by intraperitoneal administration at dose 10 mg/kg; Expressed as % nonparalyzed. In kind it is functional. The method, boiled down:
as §2

In test [23] the test system is Mus musculus. Briefly: In vitro antiviral activity against mice infected intracerebrally with Poliovirus type-2; IA=Inactive. Type of test: functional, organism-based.

As to `COc1ccc(OCCCCCCCc2cc(C)no2)c(Cl)c1`, the results for the MIC (against Enterovirus; in test [1]) were 0.04 µg/mL (≈ 0.118 µM) and 0.05 µg/mL (≈ 0.148 µM), respectively.
For the molecule `Cc1cc(CCCCCCOc2ccc(C3=NCCO3)cc2)on1`, the maximal testable concentration in the test filed under Mus musculus [2] is 3.1 µg/mL. The MIC in the test with Enterovirus turned out to be 0.12 µg/mL (≈ 0.365 µM); in [1] it was 0.008 µg/mL (≈ 0.0244 µM).
The matching figures for `Cc1cc(CCCCCCCOc2ccc(C3=NCC(CO)O3)cc2)on1` (stereo not given): 3.1 µg/mL, 1.6 µg/mL (≈ 4.3 µM) and 2.6 µg/mL (≈ 6.98 µM).
The corresponding values for `Cc1cc(CCCCCOc2ccc(C3=NCCO3)cc2)on1` are 3.1 µg/mL, 0.1 µg/mL (≈ 0.318 µM) and 0.003 µg/mL (≈ 0.00954 µM).
In the case of `Cc1cc(CCCCCCCOc2ccc(C3=NCCO3)cc2)on1` [DISOXARIL], the No. of survivors/total in the test with Mus musculus [3] is 13; in the test on Mus musculus [7] it was 8; with Mus musculus [12] it was 15; with Mus musculus [14], 9; in the test on Mus musculus [17], 4. The Survivors is 71% in the test with Mus musculus [4]; 40% in the test with Mus musculus [15]; 65% in the test with Mus musculus [18]; 20% with Mus musculus [19]; 45% in the test on Mus musculus [20]. Further, the Activity in the test filed under Mus musculus [5] was 0; with Mus musculus [6], 96.7%; in the test with Mus musculus [8], 6.7%; with Mus musculus [9], 19; with Mus musculus [10], 29; in the test on Mus musculus [11], 2. Moreover, the Activity in the test on Mus musculus [13] was found to be 20%; in the test filed under Mus musculus [16] it was 0%; in the test on Mus musculus [21], 6; with Mus musculus [22], 63.7%. Also, the maximal testable concentration in the test listed under Mus musculus [2] was determined as 6.2 µg/mL. Further, the MIC against Enterovirus amounted to 0.1 µg/mL (≈ 0.292 µM); in test [1] it was 0.004 µg/mL (≈ 0.0117 µM).
As to `COCC1CN=C(c2ccc(OCCCCCCCc3cc(C)no3)cc2)O1` (stereo not given), the maximal testable concentration in the test filed under Mus musculus [2] came to 3.1 µg/mL. For the same molecule, in the test with Mus musculus [23], the MIC entry is “inactive”. In the test on Enterovirus, this molecule returned an MIC of 0.2 µg/mL (≈ 0.517 µM).
With `Cc1cc(CCCCCCCCOc2ccc(C3=NCCO3)cc2)on1`, the maximal testable concentration in the test listed under Mus musculus [2] is 8 µg/mL. Besides, the MIC amounted to 0.16 µg/mL (≈ 0.449 µM) with Enterovirus and 0.01 µg/mL (≈ 0.0281 µM) in [1].
The matching figures for `Cc1cc(CCCCCCCOc2ccc(C3=NC(C)(C)CO3)cc2)on1`: 3.1 µg/mL, 0.06 µg/mL (≈ 0.162 µM) and 1.1 µg/mL (≈ 2.97 µM).
Consider `Cc1cc(CCCCCCCOc2ccc(C3=NC(CO)CO3)cc2)on1` (stereo not given), for which the maximal testable concentration in the test filed under Mus musculus [2] is 3.1 µg/mL. For the same molecule, the MIC result in the test on Mus musculus [23] was “inactive”. In the test on Enterovirus, this molecule returned an MIC of 0.9 µg/mL (≈ 2.42 µM).
As for `CCOC(=O)c1ccc(OCCCCCCCc2cc(C)no2)cc1`, the MIC with Enterovirus was 0.025 µg/mL (≈ 0.0724 µM); in [1], more than 0.8 µg/mL.
As for `Cc1cc(CCCCCCCOc2ccc(C3=N[C@H](C)CO3)cc2)on1`, the maximal testable concentration in the test listed under Mus musculus [2] stood at 3.1 µg/mL. The MIC with Enterovirus is 0.02 µg/mL (≈ 0.0561 µM); in test [1], 0.16 µg/mL (≈ 0.449 µM).
The corresponding values for `Cc1cc(CCCCOc2ccc(C3=NCCO3)cc2)on1` are 6.2 µg/mL, 0.53 µg/mL (≈ 1.76 µM) and 0.49 µg/mL (≈ 1.63 µM).
The corresponding values for `Cc1cc(CCCCCCCOc2ccc(C3=NC(C)CO3)cc2)on1` (stereo not given) are 3.1 µg/mL, 0.04 µg/mL (≈ 0.112 µM) and 0.12 µg/mL (≈ 0.337 µM).
The matching figures for `Cc1cc(CCCCCCCOc2ccc(C3=NCC(C)O3)cc2)on1` (stereo not given): 6.2 µg/mL, 0.06 µg/mL (≈ 0.168 µM) and 0.49 µg/mL (≈ 1.37 µM).
